High-throughput results as filed in PubChem BioAssay.
E-sel inducer – induces E-selectin expression in human endothelial cells. AID 686992. actives 0.37% (n = 260,000). HUVEC E-selectin immunofluorescence imaging; normalized: neutral wells 0, TNF-alpha wells 100. activation, % at 7.58 µM. P16581;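 active = mean E-selectin-positive cell signal at least 10% of the positive control, reached in at least 60% of replicates, without over 20% cell loss; inconclusive = no rule given, readout overlaps actives, possibly toxicity-flagged; inactive = the rest, including those meeting only one limit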
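Test system – human umbilical vein endothelial cells (HUVEC), E-selectin induction · Input – 3,000 HUVEC seeded per well · Buffer or medium – EGM-2, gelatin · Compound dosing – single-point compound dose · Detection – immunofluorescence imaging · Measure – percent E-selectin-positive cells · Controls – TNF-alpha high, DMSO low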
RAD52 anneal inh – RAD52 (human) annealing inhibition; P43351; recombinant RAD52 DNA annealing, FRET fluorescence; inhibition, % at 18.7 µM; actives 0.46% (n = 360,000);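 active = every replicate showing at least 50% inhibition; inconclusive = mean inhibition at least 50% but not in every replicate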
Ecoli rRNA inh – inhibitors of bacterial rRNA selective over humanized ribosomes | AID 720706 | actives 1.6% (n = 350,000) | GFP signal change (wild-type ribosome), % (test concentration not listed) | E. coli WT GFP vs humanized-ribosome RFP mutants, fluorescence, 24 h; active compounds read low; DMSO median 0, no signal -100;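 active = significant combined selectivity score with lowered wild-type GFP, culture density cut under 30%, mutant RFP and density less affected; inactive = any of these conditions unmet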
RAD54 inh – inhibitors of human RAD54 branch migration; Q92698; RAD54 Holliday junction branch migration, FAM/BHQ fluorescence; inhibition, % at 10.4 µM; actives 0.14% (n = 360,000);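 active = mean normalized replicate activity at least 40 and at least half of replicates scoring 40 or more; inconclusive = only one of the two criteria met; inactive = mean below 40 and under half of replicates reaching 40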;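 note: 0% = median of neutral control wells and 100% = median of positive control wells; inhibitors cause a drop in the FAM fluorescence signal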
GSIS activator – GLuc luminescence reporter in INS-1E cells, primary screen for activators of glucose-dependent secretion of insulin. activation, % at 16.6 µM. actives 0.61% (n = 370,000). INS-1E GLuc reporter insulin secretion, 2-3 h. AID 743287;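 active = lowest replicate activation of at least 40%, so every replicate reaches that level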;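 note: 0% = median of neutral control wells and 100% = median of IBMX positive control wells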
AF4-AF9 inh – MLL-AF4/AF9 protein interaction inhibition; actives 0.47% (n = 350,000); AID 651704; inhibition, % at 10 µM; P42568; AlphaScreen, biotin-AF4 peptide binding to FLAG-AF9;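 active = every replicate reaching a set inhibition limit, whatever the replicate mean, cut at about 25% in these data; inconclusive = mean inhibition reaches that limit but some replicates miss it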;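 note: 0% = plate neutral control median and 100% = total signal loss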
Target sequence (P42568 whole entry, looked up): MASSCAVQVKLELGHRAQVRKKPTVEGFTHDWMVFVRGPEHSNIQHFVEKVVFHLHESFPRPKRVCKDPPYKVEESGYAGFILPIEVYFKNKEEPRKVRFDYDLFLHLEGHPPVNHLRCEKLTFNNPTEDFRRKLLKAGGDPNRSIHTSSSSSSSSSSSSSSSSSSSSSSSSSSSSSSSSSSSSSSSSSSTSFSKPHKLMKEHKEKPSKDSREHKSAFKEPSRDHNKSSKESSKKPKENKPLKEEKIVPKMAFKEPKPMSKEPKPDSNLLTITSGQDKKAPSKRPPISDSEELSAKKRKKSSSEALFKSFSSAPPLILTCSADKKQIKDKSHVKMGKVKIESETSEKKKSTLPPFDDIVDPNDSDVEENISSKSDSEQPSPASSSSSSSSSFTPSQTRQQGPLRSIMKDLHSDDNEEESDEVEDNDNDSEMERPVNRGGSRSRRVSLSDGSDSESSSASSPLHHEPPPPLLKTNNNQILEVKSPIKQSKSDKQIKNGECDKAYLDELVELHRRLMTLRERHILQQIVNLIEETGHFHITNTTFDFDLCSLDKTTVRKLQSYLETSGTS
The depositor's hits bear a star; ? = inconclusive; . = not tested or not shown; ! = not confirmed by another sample. The list is not random: actives were taken first. Their share in the collection is about 2.6%.

SMILES	E-sel inducer	RAD52 anneal inh	Ecoli rRNA inh	RAD54 inh	GSIS activator	AF4-AF9 inh
O=C(N/N=C/c1ccco1)c1cc(-c2ccc(Cl)cc2)n[nH]1	0.0	-11.3	-19.2*	.	25.6	6.2
N=C1S/C(=C\c2ccco2)C(=O)N1c1nccs1	-0.1	-21.6	-8.7	-10.7	-25.1	-0.2
COc1ccc(-c2cc(C(=O)N3CCCCCC3)no2)cc1OC	.	-14.2	-9.3	7.6	50.8*	-4.0
CCOc1ccc(/C=C2\SC(=S)N(CCC(=O)O)C2=O)cc1	.	-19.8	-27.4*	.	4.1	.
C[C@@H]1CN([C@@H](C)CO)C(=O)Cc2cc(NC(=O)Cc3cn(C)c4ccccc34)ccc2O[C@@H]1CN(C)Cc1ccncc1	.	-20.0	1.2	-7.9	-18.5	5.3
Cc1noc(C)c1S(=O)(=O)Nc1ccc2c(c1)CC(=O)N([C@H](C)CO)C[C@H](C)[C@@H](CN(C)C(=O)Nc1cccc3ccccc13)O2	305.3*	-4.6	-0.2	.	-1.0	-0.6
Cc1cc(=O)[nH]c2c1c(C)nn2C1CCCCC1	.	-2.9	-0.3	11.3	3.3	-6.1
CC(C)(C)Nc1c([N+](=O)[O-])c(=O)sc2ccccc12	.	-13.3	10.9	-0.1	10.6	-4.2
CCCC(=O)Nc1ccc2c(c1)C(=O)N(C)[C@H]1CC[C@H](CC(=O)NCC3CCCCC3)O[C@@H]1CO2	0.1	-0.5	1.6	-13.1	-2.9	1.8
CC(=O)N1[C@@H]2c3ccc(-c4cccnc4)c(=O)n3C[C@H]1[C@H](CO)[C@H]2C(=O)N1CCc2ccccc2C1	-0.3	1.0	0.0	5.2	14.2	-1.3
O=[N+]([O-])c1ccc(O)c(/C=N/Nc2nc3ccccc3[nH]2)c1	-0.2	-3.5	-54.6	.	-29.9	32.1*
CN(C)CCCN(C(=O)c1ccc(S(=O)(=O)N2CCc3ccccc3C2)cc1)c1nc2c(F)cccc2s1	.	-6.2	-46.7*	8.1	-19.4	10.4
Cc1nn(-c2ccccc2)c(C)c1NC(=O)COc1ccc(C#N)cc1	0.0	-18.8	10.2	8.5	-7.9	3.6
CC(C)Cc1csc(NC(=O)c2ccc(Br)cc2)c1C(=O)O	.	-6.0	-26.4*	1.4	15.1	-9.3
Cc1ccc(S(=O)(=O)Nc2cccc3c2O[C@H](CN(C)Cc2ccc(C(=O)O)cc2)[C@H](C)CN([C@H](C)CO)C3=O)cc1	-0.1	-14.5	4.2	3.9	13.1	26.5*
CC(=O)Nc1ccc(/C=N/Nc2nc3ccccc3[nH]2)cc1	.	-12.3	-21.3*	.	-13.0	2.1
COc1cccc(/C=N\NC(=O)Cn2nnc3ccccc32)c1O	.	-13.7	-20.4*	.	-13.6	-2.0
O=C(O)CCCC[C@@H]1SC[C@@H]2NC(=O)N[C@@H]21	.	-6.9	4.5	3.9	4.6	97.4*
Cc1cc(C)c2nc(NNC(=O)c3cc(=O)c4ccccc4o3)sc2c1	1.2	-107.3	-26.6*	3.3	18.9	5.7
O=C(C[C@@H]1C[C@H]2c3cc(NC(=O)Nc4ccc(C(F)(F)F)cc4)ccc3O[C@H]2[C@@H](CO)O1)NCc1cccnc1	0.1	12.4	-0.4	9.3	-0.2	2.6
C[C@H]1CN([C@@H](C)CO)C(=O)c2cc(N(C)C)ccc2O[C@@H]1CN(C)Cc1ccc(Oc2ccccc2)cc1	0.2	10.3	-2.1	-1.3	-16.0	39.6*
CCOC(=O)c1cnn(-c2nc(-c3ccccc3)cs2)c1C(F)(F)F	.	.	.	.	-24.6	.
COc1ccc(S(=O)(=O)N2CCC(C(N)=O)(N3CCCCC3)CC2)cc1OC	.	-11.1	-0.7	-9.7	71.1*	-1.4
F[B-](F)(F)COc1ccccc1	.	-18.4	-1.5	3.5	87.7*	-2.8
Fc1ccc(F)c(CN2[C@@H]3CNC[C@H]2C3c2ccc(-c3ccncc3)cc2)c1 (stereo partly specified)	-0.1	80.8*!	-1.6	.	-0.2	25.9*!
SMILES	E-sel inducer	RAD52 anneal inh	Ecoli rRNA inh	RAD54 inh	GSIS activator	AF4-AF9 inh
CN(C)CC#Cc1ccc([C@@H]2[C@H](CO)N3CCCCN(C(=O)CN(C)C)C[C@@H]23)cc1	-0.3	87.8*	5.8	-0.7	10.5	8.4
O=C(C1CCCC1)N1CC2(C1)[C@@H](c1ccccc1)[C@H](CO)N2C(=O)c1cccnc1	0.1	-0.9	2.2	.	16.3	-6.2
CCC(=O)N1CC[C@@H]2[C@@H](CO)Nc3ccc(-c4ccc(OC)cc4)cc3[C@@H]21	-0.2	.	-1.6	1.6	35.0	.
C[C@H]1CN([C@@H](C)CO)C(=O)c2cc(NC(=O)Cn3cnnn3)ccc2O[C@H]1CN(C)Cc1ccc(Oc2ccccc2)cc1	139.0*	0.0	0.7	-0.9	6.5	-2.0
COc1ccc(N/C=C/C(=O)c2ccc(Cl)cc2)cc1	.	.	.	.	112.3*	.
CCn1c2ccccc2c2cc([N+](=O)[O-])ccc21	.	-7.7	9.8	.	-6.5	-0.9
CCS(=O)(=O)N1CCN(c2ccccc2F)CC1	.	.	.	3.6	21.3	.
COc1ccc(S(=O)(=O)N(C)C[C@H]2Oc3ccc(NC(=O)Nc4ccc5c(c4)OCO5)cc3CC(=O)N([C@@H](C)CO)C[C@H]2C)cc1	79.3*	6.3	-0.7	10.8	-20.4	8.5
C[C@@H]1CN([C@H](C)CO)C(=O)c2cccc(NC(=O)c3nc4ccccc4s3)c2O[C@@H]1CN(C)S(=O)(=O)c1ccc(F)cc1	-0.1	19.4	1.8	-8.6	-13.4	-2.5
O=C(C[C@H]1CC[C@@H](NS(=O)(=O)c2ccc(F)cc2)[C@@H](CO)O1)NCCN1CCCCC1	-1.3	-2.5	0.6	6.4	-3.4	-0.9
CC(C)NC(=O)N1[C@H](CO)[C@H]2c3ccccc3N(C(=O)Nc3ccc(F)cc3)C[C@H]21	0.0	1.1	1.0	11.7	6.0	-0.1
NC(=O)c1ncn([C@@H]2O[C@H](C(=O)N[C@H](Cc3ccccc3)C(=O)O)[C@@H](O)[C@H]2O)n1	-0.2	-1.3	33.4	.	43.8*	.
COc1ccc(NC(=O)C2CC3C=CC2C3)c([N+](=O)[O-])c1 (stereo unspecified)	1.0	-8.4	-21.8*	.	8.0	5.7
COc1cc(NC(=O)CN2C(=O)C(=O)N(C3CCCC3)C2=O)cc(OC)c1	-0.5	-0.7	2.1	-3.9	-7.6	-1.2
C[C@@H]1CN([C@@H](C)CO)C(=O)c2cc(N(C)C)ccc2O[C@H]1CN(C)Cc1ccc(Oc2ccccc2)cc1	0.1	-0.7	-3.3	-6.7	-13.2	44.6*
CO[C@H]1CN(C)C(=O)c2cc(NC(=O)C3CC3)ccc2OC[C@H](C)N(C(=O)c2ccncc2)C[C@@H]1C	-0.3	3.6	-0.2	10.5	13.9	-1.9
COc1ccc(OCc2nnc3n2N=C(c2ccc(OC)cc2)CS3)cc1	0.0	-8.1	-56.0	-16.5	44.7*	2.9
C[C@@H]1CCCCO[C@H](CN(C)Cc2ccc3c(c2)OCO3)[C@@H](C)CN([C@H](C)CO)C(=O)c2cc(NS(=O)(=O)c3ccccc3)ccc2O1	.	11.7	5.1	-17.9	4.0	-2.7
C[C@@H]1CN([C@H](C)CO)C(=O)c2cc(-c3cccc(C(=O)N(C)C)c3)cnc2O[C@@H]1CN(C)S(=O)(=O)c1ccccc1	0.5	17.7	-2.7	-7.0	3.0	-3.6
CN(C)CCCNC(=O)C[C@H]1CC[C@H](NS(=O)(=O)c2ccccc2)[C@H](CO)O1	-0.5	2.8	2.1	4.0	-0.3	-1.3
Cc1cccc(OCC(=O)Nc2ccc3c(c2)nc(CCN2CCCCC2)n3C)c1	.	9.1	-1.9	10.1	22.5	5.0
CCCN1CCC2(CC1)CN(Cc1ccc3c(c1)OCO3)[C@H](CO)c1[nH]c3cc(OC)ccc3c12	-0.1	86.9*	-5.6	.	-19.4	30.4*
Cc1ccc(/C=C2\CCC(C3CCCC3)C2=O)cc1 (stereo unspecified)	-0.7	.	.	-6.8	25.1	.
